Sampled rows, rich in hits. Any-hit rate of the full collection: about 3.9%.
CRFR2-BP ag: CRF-BP/CRF-R2 complex agonism | HEK293 CRF-R2/CRF-BP, calcium dye fluorescence (FLIPR); percent of saturating CRF peptide response | activation, % at 13.2 µM | 0.46% of 350,000 active | AID 588473;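 active means activation of at least 50%, plus an integration ratio under a set limit after plate pattern correction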;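 further: plate controls were neutral control wells without compound for no effect and CRF at EC100 for full effect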
ANO1 activ: mouse TMEM16A channel activation, primary screen; Q8BHY3; HEK293 TMEM16A/YFP-H148Q/I152L, iodide quench fluorescence; stronger effect = lower value; AID 623877; 0.3% of 340,000 active; B-score at 10 µM;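 active means fluorescence-ratio B-score plate-corrected deviation score at least 3 library SD below zero, with starting fluorescence score within 5 deviations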;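 further: channel opened by trigger with iodide after compound preincubation; score built on the fluorescence ratio of max minus min over baseline; more negative score means more quench and so TMEM16A activation or potentiation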
Target sequence (Q8BHY3 whole entry, looked up): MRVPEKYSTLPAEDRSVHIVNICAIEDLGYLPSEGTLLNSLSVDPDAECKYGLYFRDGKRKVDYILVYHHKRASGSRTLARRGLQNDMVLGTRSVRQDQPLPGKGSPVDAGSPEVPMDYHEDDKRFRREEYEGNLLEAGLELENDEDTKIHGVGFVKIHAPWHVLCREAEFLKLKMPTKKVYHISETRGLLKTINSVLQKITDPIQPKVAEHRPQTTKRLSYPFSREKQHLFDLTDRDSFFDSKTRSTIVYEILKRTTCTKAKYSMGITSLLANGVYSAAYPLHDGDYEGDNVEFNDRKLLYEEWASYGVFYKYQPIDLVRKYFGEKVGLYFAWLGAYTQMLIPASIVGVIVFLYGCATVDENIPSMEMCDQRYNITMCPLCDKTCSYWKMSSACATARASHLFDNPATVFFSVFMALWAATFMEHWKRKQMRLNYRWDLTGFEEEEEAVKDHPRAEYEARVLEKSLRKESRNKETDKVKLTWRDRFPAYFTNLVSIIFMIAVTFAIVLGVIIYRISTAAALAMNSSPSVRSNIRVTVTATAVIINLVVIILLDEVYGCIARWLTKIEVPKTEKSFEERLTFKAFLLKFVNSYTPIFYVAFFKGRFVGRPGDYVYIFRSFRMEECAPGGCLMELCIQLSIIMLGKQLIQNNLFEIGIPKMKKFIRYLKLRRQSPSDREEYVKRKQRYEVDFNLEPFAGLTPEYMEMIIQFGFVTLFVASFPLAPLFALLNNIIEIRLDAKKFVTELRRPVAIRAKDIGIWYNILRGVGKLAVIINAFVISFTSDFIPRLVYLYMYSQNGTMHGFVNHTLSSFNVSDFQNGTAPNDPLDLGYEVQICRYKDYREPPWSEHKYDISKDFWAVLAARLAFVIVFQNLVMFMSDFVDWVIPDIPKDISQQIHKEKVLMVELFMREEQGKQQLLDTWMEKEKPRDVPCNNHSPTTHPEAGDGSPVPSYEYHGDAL
TAAR1 agonist: agonists of human TAAR1. Q96RJ0. CHO RD-HGA16 TAAR1, Fluo-8 calcium fluorescence; vehicle wells 0%, saturating PEA agonist 100%. activation, % at 3 µM. 0.99% of 360,000 active. AID 624467;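 active means activation above the mean activation of all test compounds in the run plus 3 SD, cut at about 38% in these data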
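Benchmarks: low control DMSO, high control PEA (EC100); System: CHO RD-HGA16 cells carrying human TAAR1 plus Gα16; Detection: Fluo-8 fluorescence, 5 s baseline then 140 s kinetic read; Schedule: 17-24 h plating, Fluo-8 75 min 37 °C, 30 min RT; Read-out basis: % activation from peak over basal fluorescence ratio, DMSO-to-PEA scaled.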
TAAR1 antagonist: human TAAR1 antagonism; CHO RD-HGA16 TAAR1, Fluo-8 calcium fluorescence, antagonist; inhibition, % at 3 µM; 1.5% of 360,000 active; AID 624466;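 active means inhibition above a per-plate cutoff, the mean inhibition of test compounds on that plate plus 3 SD, cut at about 49% in these data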;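 further: 0% = DMSO plus EC80 beta-PEA response and 100% = DMSO alone without agonist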
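Material: CHO RD-HGA16 cells bearing hTAAR1; compound dosing: one-point dosing, 3 µM nominal final; schedule: dye loading 75 min at 37 °C, then 30 min room temperature; measured by: calcium fluorescence with Fluo-8; control set: vehicle and agonist controls; replication: n of 1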
CRFR2-BP antag: blocks CRF-induced signaling of the CRF-BP/CRF-R2 complex; HEK293 CRF-R2/CRF-BP, CRF-induced calcium fluorescence; inhibition, % at 11.8 µM; 0.59% of 350,000 active; AID 588475;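 active means inhibition of the ligand-induced calcium signal above about 50% at the single tested concentration, limit read from the data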
ANO1 block: blocks the mouse calcium-activated chloride channel TMEM16A; Q8BHY3; HEK293 TMEM16A/YFP iodide influx fluorescence, ionomycin; normalized B-score (activity score, 25-100; higher = stronger inhibition) at 10 µM; 1.2% of 310,000 active; AID 588511;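 active means ratio plate-corrected score three or more library SD toward inhibition, starting fluorescence score within five deviations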;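 further: score derived from kinetic fluorescence span divided by baseline fluorescence per well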
nonsel antag count: counter-screen for TAAR1 antagonists: nonselective antagonists | shares compounds with TAAR1 antagonist | counterscreen cell line, calcium fluorescence, antagonist mode | inhibition, % at 3 µM | 77% of 2,400 active; in the data active means inhibition above about 22%;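 further: CHO-Ga16 host cells stimulated with ATP at an EC80 level; 0% = agonist EC80 plus vehicle and 100% = vehicle without agonist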
TAAR1 antag conf: confirmation of human TAAR1 antagonists; AID 651785; shares compounds with TAAR1 antagonist; inhibition, % at 3 µM; TAAR1-expressing cells, fluorescence antagonist read-out; 40% of 2,400 active; in the data active means inhibition above about 49%;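 further: CHO-Ga16 host cells challenged with agonist PEA near its EC80; 0% = agonist at EC80 plus vehicle and 100% = vehicle with no agonist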
Ga16 ag counter: nonselective Ga16 agonism, counter-screen | shares compounds with TAAR1 antagonist | Ga16-expressing cells, calcium fluorescence, agonist counterscreen | activation, % at 3 µM | 18% of 2,400 active | AID 651953; in the data active means activation above about 12%;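 further: 0% = vehicle wells and 100% = saturating stimulus response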
TAAR1 ag counter: counter-screen for human TAAR1 antagonists: TAAR1 agonists; shares compounds with TAAR1 antagonist; hTAAR1 cell line, fluorescence activation, agonist mode; activation, % at 3 µM; 2% of 2,400 active; AID 651955; in the data active means activation above about 37%;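 further: CHO cells stably expressing TAAR1 with calcium dye readout; 0% = DMSO vehicle and 100% = full agonist response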
* = called active by the depositor; i = inactive; · = not tested or not shown.

SMILES | CRFR2-BP ag | ANO1 activ | TAAR1 agonist | TAAR1 antagonist | CRFR2-BP antag | ANO1 block | nonsel antag count | TAAR1 antag conf | Ga16 ag counter | TAAR1 ag counter
O=C(C=Cc1ccccc1)Nc1ccccc1 | -1 | i | -1 | -3 | 5 | · | · | · | · | ·
NS(=O)(=O)c1ccc(CCNC(=O)c2cc(-c3cccs3)nc3ccccc23)cc1 | 0 | i | 18 | 65* | -5 | · | 35* | 57* | 12* | 10
CCOC(=O)N1CCC(NC(=O)CC2C(=O)NCCN2Cc2ccccc2F)CC1 (stereo unspecified) | -4 | i | 1 | -18 | -13 | i | · | · | · | ·
C=CCn1c(SCC(=O)Nc2cccc(S(=O)(=O)N(C)c3ccccc3)c2)nnc1C1CC1 | 1 | i | 1 | 9 | 5 | i | · | · | · | ·
CCOc1ccc(Cl)cc1-c1cc(C(=O)Nc2cc(OC)c(OC)c(OC)c2)[nH]n1 | · | · | 6 | 25 | · | · | · | · | · | ·
COc1ccc(-c2cc(C(=O)Nc3c(C)n(C)n(-c4ccccc4)c3=O)c3ccccc3n2)cc1 | -2 | i | 15 | 58* | -5 | i | 26* | 40 | 8 | 8
O=C(CN1C(=O)S/C(=C\C=C\c2ccccc2)C1=O)Nc1ccccc1C(=O)O | -1 | i | -2 | -19 | 29 | i | · | · | · | ·
COc1ccccc1NC(=O)CCCCCN1C(=O)c2cccc([N+](=O)[O-])c2C1=O | -1 | i | 3 | -15 | -1 | i | · | · | · | ·
CCOc1ccc(CCNC(=O)c2ccc(OCc3c(C)noc3C)cc2)cc1OCC | -1 | i | 12 | 43 | 3 | i | · | · | · | ·
CN(C)S(=O)(=O)c1cccc(NC(=O)C2CCCN(C(=O)c3ccc(Cl)cc3)C2)c1 (stereo unspecified) | -1 | · | 6 | -4 | -22 | · | · | · | · | ·
O=C(CN1CCN(C(=O)C2CCCO2)CC1)Nc1ccc(Br)cc1 (stereo unspecified) | 1 | i | 1 | -3 | -2 | i | · | · | · | ·
COc1ccccc1-c1cc(NC(C)=O)c2ncc(-c3cccc(C(C)=O)c3)n2c1 | · | · | 3 | 86* | · | · | 32* | 53* | 7 | 3
O=C1CCCc2nc(N3CCN(C(=O)c4ccco4)CC3)ncc21 | 4 | i | 2 | -21 | -10 | i | · | · | · | ·
COc1ccccc1CNC(=O)CC12CC3CC(CC(Br)(C3)C1)C2 | 1 | i | 0 | -1 | 6 | i | · | · | · | ·
CCOC(=O)C1(CCOC)CCN(C(=O)Cc2ccc3ccccc3c2)CC1 | 0 | i | 2 | 7 | -17 | i | · | · | · | ·
Cc1ccccc1C(=O)Oc1ccc(Sc2ccc(O)cc2)cc1 | · | · | 10 | 61* | · | i | 18 | 15 | -1 | 0
COc1ccccc1Nc1ncc(C(=O)N2CCN(Cc3ccc(OC)c(OC)c3OC)CC2)c2ccccc12 | -5 | i | 9 | 71* | 5 | i | 27* | 45 | 5 | 4
N#Cc1ccc(-c2ccc(OCC(=O)NN=Cc3ccncc3)cc2)cc1 | -1 | i | 14 | 54* | -22 | · | 26* | 53* | 13* | 14
CCOc1ccc(N2CC(NC(=O)c3ccc4ccccc4c3)CC2=O)cc1 (stereo unspecified) | -2 | i | 3 | 2 | -9 | i | · | · | · | ·
CC(Cc1ccco1)NC(=O)c1ccc(C(F)(F)F)cc1 (stereo unspecified) | 0 | i | -1 | -19 | -6 | i | · | · | · | ·
CCc1nc(C)cn1S(=O)(=O)c1ccc(Br)cc1 | -4 | i | 3 | -23 | 17 | i | · | · | · | ·
CC(C(=O)Nc1nc(-c2ccc(F)c(F)c2)cs1)N1C(=O)C2CC=CCC2C1=O (stereo unspecified) | 0 | i | 19 | 78* | -46 | · | 45* | 60* | 11 | 9
Clc1ccccc1-c1nc(N/N=C/c2cccnc2)c2ccccc2n1 | 1 | i | 8 | 30 | 7 | i | · | · | · | ·
CC(C)(C)OC(=O)C[C@H]1C/C=C\C[C@H](CC(=O)N[C@H](CO)Cc2ccccc2)C(=O)N[C@H](Cc2ccccc2)COC1=O | -2 | · | 7 | 26 | 8 | · | · | · | · | ·
O=C(Nc1ccc(N2CCN(C(=O)c3ccccc3)CC2)c(Cl)c1)c1ccco1 | -1 | i | 14 | 40 | -1 | i | · | · | · | ·
SMILES | CRFR2-BP ag | ANO1 activ | TAAR1 agonist | TAAR1 antagonist | CRFR2-BP antag | ANO1 block | nonsel antag count | TAAR1 antag conf | Ga16 ag counter | TAAR1 ag counter
O=C(OCC(=O)N1CCN(C(=O)c2ccco2)CC1)c1cc(-c2cccc(Br)c2)nc2ccccc12 | 1 | i | 17 | 58* | 7 | i | 34* | 44 | 5 | 1
COc1ccc(C(=O)Cn2nnc(-c3ccccc3NC(=O)c3ccco3)n2)cc1 | 2 | -11* | 16 | 55* | 7 | i | 20 | 48 | 9 | 11
CC(C)N(Cc1nccn1C)C(=O)c1cc(COc2ccc3ncccc3c2)on1 | 1 | i | 4 | -4 | -6 | i | · | · | · | ·
CCOC(=O)c1c(CC(C)C)csc1NC(=O)CCl | 1 | i | 9 | -19 | 1 | i | · | · | · | ·
CCN(CC(=O)Nc1ccccc1OC)C(=O)c1ccc(N(C)S(=O)(=O)c2ccc(C)cc2)cc1 | 0 | i | 11 | 42 | 5 | i | · | · | · | ·
CCOC(=O)C1=C(CC)Nc2ccccc2N=C1NC(=O)c1oc2ccccc2c1C | 1 | i | 4 | 74* | -10 | i | 27* | 53* | 5 | 2
COc1ccccc1N1CCN(C(=O)c2sc3nc(C)nc(N4CCN(c5ccccn5)CC4)c3c2C)CC1 | 2 | i | 7 | 55* | 39 | i | 17 | 34 | 4 | 5
O=C(Nc1ccc(N2CCOCC2)c(Cl)c1)c1ccc(Cl)cc1 | -1 | i | 10 | 57* | -7 | i | 24* | 49* | 11 | 8
COc1cccc(CN2C(=O)[C@H]3Cc4c([nH]c5ccccc45)C(C)(C)N3C2=O)c1 | -1 | i | 17 | 61* | -7 | i | 25* | 42 | 9 | 10
O=C(COC(=O)/C=C/c1ccccc1Cl)NC1CC1 | -1 | · | 6 | 1 | -4 | · | · | · | · | ·
CCC(CO)Oc1cc(NCc2cccc(OC)c2)c2ncn(C(C)C)c2c1 (stereo unspecified) | -3 | i | 14 | 106* | -1 | · | 9 | 2 | 0 | 0
CCCN(CCC)Cc1c(C(=O)N/N=C/c2cccs2)nnn1-c1nonc1N | 1 | i | -4 | -6 | 2 | i | · | · | · | ·
